From ChEMBL document CHEMBL4715736, “Identification of anticancer agents based on the thieno[2,3-b]pyridine and 1H-pyrazole molecular scaffolds” (2016)

Tests used:
Format in all cases: functional
Details in all cases: read-out: Activity
[1] = test system: HL-60(TB); assay: Growth inhibition of human HL-60(TB) cells assessed as cell growth at 10 uM incubated for 48 hrs by sulforhodamine B assay relative to control
How it was run: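 Screened by the NCI Developmental Therapeutics Program on its panel of 60 human tumour cell lines. Compounds were first tested at a single 10 µM dose, and compounds active there went to dose-response curves. Growth is expressed relative to untreated control (100%). GI50 (50% of maximal proliferation inhibition) and TGI (total growth inhibition) were derived from the dose-response data.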

[2] = test system: MOLT-4; assay: Growth inhibition of human MOLT-4 cells assessed as cell growth at 10 uM incubated for 48 hrs by sulforhodamine B assay relative to control
How it was run: (§1)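 Submitted to the NCI Developmental Therapeutics Program for the NCI60 human tumour cell line panel. First screen at a single 10 µM concentration. Read-out is growth relative to untreated control cells set at 100%.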

[3] = test system: RPMI-8226; assay: Growth inhibition of human RPMI-8226 cells assessed as cell growth at 10 uM incubated for 48 hrs by sulforhodamine B assay relative to control
How it was run: (§2)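 Run by the NCI Developmental Therapeutics Program as part of its 60-line human tumour panel. Each compound tested at a single 10 µM dose. Growth expressed as % relative to untreated control cells (100%).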

[4] = test system: SR; assay: Growth inhibition of human SR cells assessed as cell growth at 10 uM incubated for 48 hrs by sulforhodamine B assay relative to control; how it was run: as §2
[5] = test system: NCI-H226; assay: Growth inhibition of human NCI-H226 cells assessed as cell growth at 10 uM incubated for 48 hrs by sulforhodamine B assay relative to control; how it was run: as §1
[6] = test system: NCI-H322M; assay: Growth inhibition of human NCI-H322M cells assessed as cell growth at 10 uM incubated for 48 hrs by sulforhodamine B assay relative to control; how it was run: as §1
[7] = test system: NCI-H460; assay: Growth inhibition of human NCI-H460 cells assessed as cell growth at 10 uM incubated for 48 hrs by sulforhodamine B assay relative to control; how it was run: as §1
[8] = test system: HCC 2998; assay: Growth inhibition of human HCC 2998 cells assessed as cell growth at 10 uM incubated for 48 hrs by sulforhodamine B assay relative to control
How it was run: (§3)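 NCI Developmental Therapeutics Program NCI60 panel. Compounds that were active in the 10 µM one-dose screen went on to dose–response testing. Growth at each concentration is expressed relative to untreated control (100%). GI50 (concentration giving 50% of maximal inhibition of proliferation) and TGI (concentration giving total growth inhibition) were derived from the curves.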

[9] = test system: HCT-116; assay: Growth inhibition of human HCT-116 cells assessed as cell growth at 10 uM incubated for 48 hrs by sulforhodamine B assay relative to control; how it was run: as §1
[10] = test system: KM12; assay: Growth inhibition of human KM12 cells assessed as cell growth at 10 uM incubated for 48 hrs by sulforhodamine B assay relative to control; how it was run: as §1
[11] = test system: SW-620; assay: Growth inhibition of human SW-620 cells assessed as cell growth at 10 uM incubated for 48 hrs by sulforhodamine B assay relative to control; how it was run: as §2
[12] = test system: SF-295; assay: Growth inhibition of human SF-295 cells assessed as cell growth at 10 uM incubated for 48 hrs by sulforhodamine B assay relative to control; how it was run: as §2
[13] = test system: SF-539; assay: Growth inhibition of human SF-539 cells assessed as cell growth at 10 uM incubated for 48 hrs by sulforhodamine B assay relative to control; how it was run: as §2
[14] = test system: LOX IMVI; assay: Growth inhibition of human LOX IMVI cells assessed as cell growth at 10 uM incubated for 48 hrs by sulforhodamine B assay relative to control; how it was run: as §1
[15] = test system: Malme-3M; assay: Growth inhibition of human Malme-3M cells assessed as cell growth at 10 uM incubated for 48 hrs by sulforhodamine B assay relative to control; how it was run: as §1
[16] = test system: MDA-MB-435; assay: Growth inhibition of human MDA-MB-435 cells assessed as cell growth at 10 uM incubated for 48 hrs by sulforhodamine B assay relative to control; how it was run: as §1
[17] = test system: SK-MEL-28; assay: Growth inhibition of human SK-MEL-28 cells assessed as cell growth at 10 uM incubated for 48 hrs by sulforhodamine B assay relative to control; how it was run: as §2
[18] = test system: SK-MEL-5; assay: Growth inhibition of human SK-MEL-5 cells assessed as cell growth at 10 uM incubated for 48 hrs by sulforhodamine B assay relative to control; how it was run: as §2
[19] = test system: OVCAR-3; assay: Growth inhibition of human OVCAR-3 cells assessed as cell growth at 10 uM incubated for 48 hrs by sulforhodamine B assay relative to control; how it was run: as §2
[20] = test system: OVCAR-4; assay: Growth inhibition of human OVCAR-4 cells assessed as cell growth at 10 uM incubated for 48 hrs by sulforhodamine B assay relative to control; how it was run: as §2
[21] = test system: OVCAR-5; assay: Growth inhibition of human OVCAR-5 cells assessed as cell growth at 10 uM incubated for 48 hrs by sulforhodamine B assay relative to control; how it was run: as §2
[22] = test system: NCI/ADR-RES; assay: Growth inhibition of human NCI/ADR-RES cells assessed as cell growth at 10 uM incubated for 48 hrs by sulforhodamine B assay relative to control; how it was run: as §1
[23] = test system: 786-0; assay: Growth inhibition of human 786-0 cells assessed as cell growth at 10 uM incubated for 48 hrs by sulforhodamine B assay relative to control; how it was run: as §3
[24] = test system: ACHN; assay: Growth inhibition of human ACHN cells assessed as cell growth at 10 uM incubated for 48 hrs by sulforhodamine B assay relative to control
How it was run: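 NCI Developmental Therapeutics Program NCI60 human tumour cell line panel, one-dose primary screen with every compound at 10 µM. Growth is expressed as % of untreated control cells (100%).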

[25] = test system: RXF 393; assay: Growth inhibition of human RXF 393 cells assessed as cell growth at 10 uM incubated for 48 hrs by sulforhodamine B assay relative to control; how it was run: as §2
[26] = test system: SN12C; assay: Growth inhibition of human SN12C cells assessed as cell growth at 10 uM incubated for 48 hrs by sulforhodamine B assay relative to control; how it was run: as §2
[27] = test system: UO-31; assay: Growth inhibition of human UO-31 cells assessed as cell growth at 10 uM incubated for 48 hrs by sulforhodamine B assay relative to control; how it was run: as §2
[28] = test system: PC-3; assay: Growth inhibition of human PC-3 cells assessed as cell growth at 10 uM incubated for 48 hrs by sulforhodamine B assay relative to control; how it was run: as §2
[29] = test system: DU-145; assay: Growth inhibition of human DU-145 cells assessed as cell growth at 10 uM incubated for 48 hrs by sulforhodamine B assay relative to control; how it was run: as §3
[30] = test system: MCF7; assay: Growth inhibition of human MCF7 cells assessed as cell growth at 10 uM incubated for 48 hrs by sulforhodamine B assay relative to control; how it was run: as §1
[31] = test system: Hs-578T; assay: Growth inhibition of human Hs-578T cells assessed as cell growth at 10 uM incubated for 48 hrs by sulforhodamine B assay relative to control; how it was run: as §1
[32] = test system: T47D; assay: Growth inhibition of human T47D cells assessed as cell growth at 10 uM incubated for 48 hrs by sulforhodamine B assay relative to control; how it was run: as §2
[33] = test system: MDA-MB-468; assay: Growth inhibition of human MDA-MB-468 cells assessed as cell growth at 10 uM incubated for 48 hrs by sulforhodamine B assay relative to control; how it was run: as §1

Row | Compound | growth at 10 µM [1] | growth at 10 µM [2] | growth at 10 µM [3] | growth at 10 µM [4] | growth at 10 µM [5] | growth at 10 µM [6] | growth at 10 µM [7] | growth at 10 µM [8] | growth at 10 µM [9] | growth at 10 µM [10] | growth at 10 µM [11] | growth at 10 µM [12] | growth at 10 µM [13] | growth at 10 µM [14] | growth at 10 µM [15] | growth at 10 µM [16] | growth at 10 µM [17] | growth at 10 µM [18] | growth at 10 µM [19] | growth at 10 µM [20] | further results
1 | COc1ccc(S(=O)(=O)n2ccc(-c3ccc4c(c3)CCC(C)(C)O4)n2)cc1OC | 94.7% | 63.8% | 59% | 60.2% | 59% | 89.5% | 69.6% | 78.9% | 61.5% | 71.4% | 79.9% | 63% | 97.2% | 76.7% | 114% | 79.6% | 91% | 28.2% | 70.9% | 46% | growth at 10 µM [21]: 105%; growth at 10 µM [22]: 56.5%; growth at 10 µM [23]: 79.4%; growth at 10 µM [24]: 78%; growth at 10 µM [25]: 75.1%; growth at 10 µM [26]: 83.1%; growth at 10 µM [27]: 68.5%; growth at 10 µM [28]: 69.5%; growth at 10 µM [29]: 82.6%; growth at 10 µM [30]: 64.3%; growth at 10 µM [31]: 91.5%; growth at 10 µM [32]: 43.7%; growth at 10 µM [33]: 28.4%
2 | CC1(C)CCc2cc(-c3ccn(S(=O)(=O)c4ccccc4)n3)ccc2O1 | 89.4% | 61.5% | 59.5% | 56.7% | 69.7% | 91.7% | 72.8% | 83.2% | 62.7% | 71.5% | 71% | 81.4% | 92.8% | 85.2% | 99.3% | 79% | 97.2% | 75.7% | 81.4% | 64.2% | growth at 10 µM [21]: 89.7%; growth at 10 µM [22]: 76%; growth at 10 µM [23]: 74.5%; growth at 10 µM [24]: 90.1%; growth at 10 µM [25]: 81.7%; growth at 10 µM [26]: 98.8%; growth at 10 µM [27]: 63.6%; growth at 10 µM [28]: 61.8%; growth at 10 µM [29]: 85.6%; growth at 10 µM [30]: 76.1%; growth at 10 µM [31]: 90.1%; growth at 10 µM [32]: 50.5%; growth at 10 µM [33]: 54.6%
